# Assay results from ChEMBL document CHEMBL5107964, “Development of 2-deoxystreptamine-nucleobase conjugates for the inhibition of oncogenic miRNA production” (RSC Med Chem, 2022).
# Activity calls are given as the source filed them. No cut-off for these calls is given here.
# Assays:
# [1] = Binding affinity to 5'FAM-labeled Precursor microRNA-372 (unknown origin) assessed as dissociation constant incubated for 4 hrs by fluorescence-based assay
# In short: (§1)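 Each 5'-FAM-labelled pre-miRNA (10 nM) was folded in 20 mM Tris-HCl pH 7.4, 12 mM NaCl, 1 mM DTT by heating at 90°C for 2 min, holding at 4°C for 10 min and returning to room temperature over 15 min. Ligand was added in 15 dilutions (0.030 nM–0.5 mM). Fluorescence (ex 485, em 535 nm) was read after 4 h. Runs were in duplicate, repeated at least three times, and KD came from a 1:1 binding model.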
# [2] = Binding affinity to 5'FAM-labeled Precursor microRNA-372 (unknown origin) assessed as dissociation constant incubated for 4 hrs in presence of tRNA by fluorescence-based assay
# In short: (§2)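 KD was measured with 10 nM folded 5'-FAM-pre-miR-372 in 20 mM Tris-HCl pH 7.4, 12 mM NaCl, 1 mM DTT, with 100 eq. competitor added to the RNA. Competitor was tRNA or duplex DNA from two 15-mer strands annealed at 90°C for 5 min then slowly cooled. Ligand was added in 15 dilutions (0.030 nM–0.5 mM) and fluorescence (ex 485, em 535 nm) read after 4 h. A 1:1 model was fitted.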
# [3] = Binding affinity to 5'FAM-labeled Precursor microRNA-372 (unknown origin) assessed as dissociation constant incubated for 4 hrs in presence of DNA by fluorescence-based assay; in short: as §2
# [4] = Selectivity ratio of Kd for binding affinity to 5'FAM-labeled Precursor microRNA-372 (unknown origin) in presence of tRNA to Kd for binding affinity to 5'FAM-labeled Precursor microRNA-372 (unknown origin)
# [5] = Selectivity ratio of Kd for binding affinity to 5'FAM-labeled Precursor microRNA-372 (unknown origin) in presence of DNA to Kd for binding affinity to 5'FAM-labeled Precursor microRNA-372 (unknown origin)
# [6] = Inhibition of 5'FAM-labeled and 3'DAB-labeled Precursor microRNA-372 (unknown origin) assessed as inhibition of Dicer-induced pre-miR-372 cleavage by measuring fluorescence incubated for 4 hrs in presence of human recombinant Dicer by FRET Dicer assay
# In short: (§3)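 The pre-miRNA beacon (50 nM; 5'-FAM, 3'-dabcyl) in 20 mM Tris-HCl pH 7.4, 12 mM NaCl, 1 mM DTT was preincubated with inhibitor (12 dilutions) for 30 min at room temperature. Human recombinant Dicer was then added. After 4 h at 37°C the fluorescence increase (ex 485, em 535 nm) was read. Assays were in duplicate, repeated three times, and IC50 was obtained by nonlinear regression.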
# [7] = Inhibition of Precursor microRNA-372 in human HEK293 cell lysate assessed as inhibition of Dicer-induced pre-miR-372 maturation by measuring fluorescence incubated for 4 hrs by FRET Dicer assay; assay type: subcellular
# In short: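 The FRET cleavage assay used 50 nM pre-miR-372 beacon (5'-FAM, 3'-dabcyl), with HEK293 whole-cell lysate in place of recombinant enzyme. Inhibitor was preincubated with the beacon for 30 min at room temperature. After 4 h at 37°C the fluorescence rise (ex 485, em 535 nm) was measured. IC50 was obtained by nonlinear regression.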
# [8] = Inhibition of 5'FAM-labeled and 3'DAB-labeled Precursor microRNA-18a (unknown origin) assessed as inhibition of Dicer-induced pre-miR-18a cleavage by measuring fluorescence incubated for 4 hrs in presence of human recombinant Dicer by FRET Dicer assay; in short: as §3
# [9] = Inhibition of 5'FAM-labeled and 3'DAB-labeled Precursor microRNA-148a (unknown origin) assessed as inhibition of Dicer-induced pre-miR-148a cleavage by measuring fluorescence incubated for 4 hrs in presence of human recombinant Dicer by FRET Dicer assay; in short: as §3
# [10] = Binding affinity to 5'FAM-labeled Precursor microRNA-18a (unknown origin) incubated for 4 hrs by fluorescence-based assay; in short: as §1
# [11] = Binding affinity to 5'FAM-labeled Precursor microRNA-148a (unknown origin) incubated for 4 hrs by fluorescence-based assay; in short: as §1
Kd [1] [µM],Kd [2] [µM],Kd [3] [µM],Selectivity ratio [4],Selectivity ratio [5],IC50 [6] [µM],IC50 [7] [µM],IC50 [8] [µM],IC50 [9] [µM],Activity [10],Activity [11],Structure (SMILES)
17.1,> 1000,> 1000,,,,,,,,,N[C@@H]1C[C@H](N)[C@@H](OCCn2cc(Cn3ccc(O)nc3=O)nn2)[C@H](O)[C@H]1O
0.0461,0.0164,0.0222,1.1,1.5,25.6,,,,,,CCCCNC(=O)Nc1cccc(-c2cn(Cc3cn(C[C@H]4O[C@@H](O[C@@H]5[C@@H](O)[C@H](N)C[C@H](N)[C@H]5O[C@H]5O[C@H](CN)[C@@H](O)[C@H](O)[C@H]5N)[C@H](O)[C@@H]4O[C@H]4O[C@@H](CN)[C@@H](O)[C@H](O)[C@H]4N)nn3)cn2)c1
1.62,3.65,2.11,2.2,1.3,72.4,,,,,,CCCCNC(=O)Nc1cccc(-c2cn(Cc3cn(CCO[C@H]4[C@H](O)[C@@H](O)[C@H](N)C[C@@H]4N)nn3)cn2)c1
3.53,3.92,4.27,1.1,1.2,81.1,> 500,20.3,18.2,Active,Active,Nc1cccc(-c2cn(Cc3cn(CCO[C@H]4[C@H](O)[C@@H](O)[C@H](N)C[C@@H]4N)nn3)cn2)c1
> 1000,,,,,,,,,,,N[C@@H]1C[C@H](N)[C@@H](O)[C@H](O)[C@H]1O
5.13,8.56,11,1.7,2.1,74.9,,89.5,85.3,Active,Active,N[C@@H]1C[C@H](N)[C@@H](OCCn2cc(CCC(=O)NCC(=O)Nc3nc(-c4ccccc4)cs3)nn2)[C@H](O)[C@H]1O
6.78,8.51,9.02,1.3,1.3,> 100,,177,> 500,Active,Active,N[C@@H]1C[C@H](N)[C@@H](OCCn2cc(Cn3cnc(-c4cccc(NC(=O)c5ccc6ccccc6c5)c4)c3)nn2)[C@H](O)[C@H]1O
0.627,2.64,2.96,,,12.6,29.5,,,Active,Active,N[C@@H]1C[C@H](N)[C@@H](OCCn2cc(Cn3cnc(-c4cccc(NC(=O)c5ccccc5)c4)c3)nn2)[C@H](O)[C@H]1O
101,> 1000,> 1000,,,,,,,,,Nc1ccn(Cc2cn(CCO[C@H]3[C@H](O)[C@@H](O)[C@H](N)C[C@@H]3N)nn2)c(=O)n1
0.0189,0.0208,0.0244,1.1,1.3,8.3,20.4,,,,,NC[C@@H]1O[C@H](O[C@H]2[C@@H](O)[C@H](O[C@@H]3[C@@H](O)[C@H](N)C[C@H](N)[C@H]3O[C@H]3O[C@H](CN)[C@@H](O)[C@H](O)[C@H]3N)O[C@@H]2Cn2cc(Cn3cnc(-c4cccc(NC(=O)c5ccccc5)c4)c3)nn2)[C@H](N)[C@@H](O)[C@@H]1O
11.1,> 1000,47.1,,4.2,,,,,,,Nc1ncnc2c1ncn2Cc1cn(CCO[C@H]2[C@H](O)[C@@H](O)[C@H](N)C[C@@H]2N)nn1
